Data from ChEMBL document CHEMBL1811786, “Identification of MK-5710 ((8aS)-8a-methyl-1,3-dioxo-2-[(1S,2R)-2-phenylcyclo- propyl]-N-(1-phenyl-1H-pyrazol-5-yl)hexahydro-imidazo[1,5-a]pyrazine-7(1H)-carboxamide), a potent smoothened antagonist for use in Hedgehog pathway dependent malignancies, part 2” (Bioorg Med Chem Lett, 2011).

Tests used:
[1] = molecular target: T1, Protein smoothened (Homo sapiens, UniProt Q99835); test: Displacement of BODIPY-cyclopamine from human Smo expressed in HEK293 cells in presence of 2% fetal calf serum; assay type: cell-based
Method in brief: (§1)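 Competition binding: displacement of fluorescently labeled bodipy-cyclopamine from recombinant human Smo expressed in HEK-293 cells. Run in 2% fetal calf serum and, separately, in 20% normal human serum. IC50 values are means of at least five experiments.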

[2] = organism: Canis familiaris; test: Clearance in dog; assay type: ADME, organism-based, Canis lupus familiaris; settings: in vivo
[3] = Oral bioavailability in rat; assay type: ADME, organism-based; settings: in vivo
[4] = molecular target: T1, Protein smoothened; test: Displacement of BODIPY-cyclopamine from human Smo expressed in HEK293 cells in presence of 20% normal human serum; assay type: cell-based; method in brief: as §1
[5] = Half life in dog; assay type: ADME, organism-based, Canis lupus familiaris; settings: in vivo
[6] = Volume of distribution at steady state in rat; assay type: ADME, organism-based; settings: in vivo, read-out: Vdss
[7] = Volume of distribution at steady state in dog; assay type: ADME, organism-based, Canis lupus familiaris; settings: in vivo, read-out: Vdss
[8] = organism: Rattus norvegicus; test: Clearance in rat; assay type: ADME, organism-based; settings: in vivo
[9] = Half life in rat; assay type: ADME, organism-based; settings: in vivo
[10] = molecular target: CYP2C9 (Homo sapiens, UniProt P11712); test: Inhibition of CYP2C9 at 10 uM; assay type: ADME
[11] = Plasma protein binding in human assessed as unbound fraction; assay type: ADME, cell-free
[12] = molecular target: CYP3A4 (Homo sapiens, UniProt P08684); test: Inhibition of CYP3A4 at 10 uM; assay type: ADME
[13] = Antiproliferative activity against irradiated Ptch +/- mouse medulloblastoma cells; assay type: functional; settings: Medulloblastoma cell, light or radiation study
Method in brief: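 Proliferation of irradiated Ptch +/- mouse medulloblastoma cells, which depend on the Hh pathway; readout reported as CC50.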

[14] = Oral bioavailability in dog; assay type: ADME, organism-based, Canis lupus familiaris; settings: in vivo

T1 sequence (Q99835 whole entry): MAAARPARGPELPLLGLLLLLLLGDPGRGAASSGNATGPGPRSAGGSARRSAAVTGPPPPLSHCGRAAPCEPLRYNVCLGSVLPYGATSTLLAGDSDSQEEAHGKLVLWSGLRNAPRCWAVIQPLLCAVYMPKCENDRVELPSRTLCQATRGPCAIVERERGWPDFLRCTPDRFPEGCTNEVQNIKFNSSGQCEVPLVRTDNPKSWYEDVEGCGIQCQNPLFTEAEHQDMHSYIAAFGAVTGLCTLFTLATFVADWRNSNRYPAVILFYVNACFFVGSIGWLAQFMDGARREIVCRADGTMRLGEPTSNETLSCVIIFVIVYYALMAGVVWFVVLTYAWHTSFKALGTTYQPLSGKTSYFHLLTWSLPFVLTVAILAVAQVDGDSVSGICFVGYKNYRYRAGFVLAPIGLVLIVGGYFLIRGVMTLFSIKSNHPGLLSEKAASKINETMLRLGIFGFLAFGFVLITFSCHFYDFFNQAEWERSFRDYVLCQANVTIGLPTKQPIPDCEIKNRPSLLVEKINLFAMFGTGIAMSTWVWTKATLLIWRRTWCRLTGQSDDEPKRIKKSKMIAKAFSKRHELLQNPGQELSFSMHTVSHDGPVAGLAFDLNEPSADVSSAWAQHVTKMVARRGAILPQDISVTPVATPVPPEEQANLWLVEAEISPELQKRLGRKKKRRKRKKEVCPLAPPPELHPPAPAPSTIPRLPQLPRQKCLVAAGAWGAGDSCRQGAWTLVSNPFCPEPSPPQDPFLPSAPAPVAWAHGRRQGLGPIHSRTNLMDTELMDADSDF
CYP2C9, sequence (P11712 whole entry): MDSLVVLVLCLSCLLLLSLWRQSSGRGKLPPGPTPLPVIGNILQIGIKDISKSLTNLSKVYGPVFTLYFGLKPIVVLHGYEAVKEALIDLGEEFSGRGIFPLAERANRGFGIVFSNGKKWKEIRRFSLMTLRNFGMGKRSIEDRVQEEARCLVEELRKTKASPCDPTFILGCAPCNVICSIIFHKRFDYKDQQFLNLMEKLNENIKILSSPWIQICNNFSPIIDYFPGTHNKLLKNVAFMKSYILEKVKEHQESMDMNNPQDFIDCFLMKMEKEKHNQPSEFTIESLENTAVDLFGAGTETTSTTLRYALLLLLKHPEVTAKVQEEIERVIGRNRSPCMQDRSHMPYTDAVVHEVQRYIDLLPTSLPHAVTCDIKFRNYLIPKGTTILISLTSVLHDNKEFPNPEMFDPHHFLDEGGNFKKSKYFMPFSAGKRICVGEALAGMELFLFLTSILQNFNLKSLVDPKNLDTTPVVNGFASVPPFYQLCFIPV
CYP3A4, sequence (P08684 whole entry): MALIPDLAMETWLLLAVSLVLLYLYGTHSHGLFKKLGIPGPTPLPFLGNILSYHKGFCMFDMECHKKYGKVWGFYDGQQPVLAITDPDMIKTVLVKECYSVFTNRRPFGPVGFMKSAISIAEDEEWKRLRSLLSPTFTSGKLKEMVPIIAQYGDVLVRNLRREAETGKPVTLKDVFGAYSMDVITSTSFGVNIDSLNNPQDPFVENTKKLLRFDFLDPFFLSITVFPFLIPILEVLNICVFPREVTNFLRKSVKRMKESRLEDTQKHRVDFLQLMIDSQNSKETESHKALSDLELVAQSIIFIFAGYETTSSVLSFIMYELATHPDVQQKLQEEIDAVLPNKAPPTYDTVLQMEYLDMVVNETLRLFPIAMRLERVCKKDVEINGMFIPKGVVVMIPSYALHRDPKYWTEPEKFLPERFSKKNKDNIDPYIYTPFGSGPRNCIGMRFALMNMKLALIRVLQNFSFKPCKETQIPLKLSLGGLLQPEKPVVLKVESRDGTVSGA

Compound	IC50 [1]	bioavailability [3]	IC50 [4]	Vd [6]	clearance [8]	half-life [9]	other results
O=C(Nc1ccccc1-c1ccccc1)N1CCN2C(=O)N(C3CC3c3ccccc3)C(=O)C2C1 (stereo in doubt; 6)	0.035 µM						
O=C(Nc1cccnc1-c1ccsc1)N1CCN2C(=O)N([C@H]3C[C@@H]3c3ccccc3)C(=O)[C@@H]2C1	0.021 µM	41%	0.042 µM	10 L/kg	3.48 L/h/kg	10 h	clearance [2]: 0.456 L/h/kg; half-life [5]: 3.1 h; Vd [7]: 1 L/kg
CS(=O)(=O)c1cc(Cl)c(NC(=O)N2CCN3C(=O)N([C@H]4C[C@@H]4c4ccccc4)C(=O)[C@@H]3C2)c(Cl)c1	0.042 µM	74%	0.068 µM	0.6 L/kg	0.3 L/h/kg	3.2 h	clearance [2]: 0.102 L/h/kg; half-life [5]: 1 h; Vd [7]: 0.3 L/kg
N#Cc1cc(Cl)c(NC(=O)N2CCN3C(=O)N([C@H]4C[C@@H]4c4ccccc4)C(=O)[C@@H]3C2)c(Cl)c1	0.1 µM	56%	0.45 µM	0.5 L/kg	0.12 L/h/kg	5.4 h	
O=C(Nc1ccnn1-c1cccc(Cl)c1)N1CCN2C(=O)N([C@H]3C[C@@H]3c3ccccc3)C(=O)[C@@H]2C1	0.018 µM		0.032 µM				
O=C(Nc1ccccc1-c1ccccc1)N1CCN2C(=O)N([C@H]3C[C@@H]3c3ccccc3)C(=O)[C@@H]2C1	0.021 µM		0.07 µM	8 L/kg	3.36 L/h/kg	2.7 h	inhibition at 10 µM [10]: 50%; fraction unbound [11]: 0.044; inhibition at 10 µM [12]: 50%; CC50 [13]: 0.002 µM
O=C(Nc1c(Cl)cc(F)cc1Cl)N1CCN2C(=O)N([C@H]3C[C@@H]3c3ccccc3)C(=O)[C@@H]2C1	0.18 µM		0.52 µM				
O=C(Nc1cccc(Cl)c1Cl)N1CCN2C(=O)N([C@@H]3C[C@H]3c3ccccc3)C(=O)[C@@H]2C1	0.67 µM						
O=C(Nc1cccnc1-c1cccc(Cl)c1)N1CCN2C(=O)N([C@H]3C[C@@H]3c3ccccc3)C(=O)[C@@H]2C1	0.004 µM		0.015 µM	4.1 L/kg	3.24 L/h/kg	1.3 h	
O=C(Nc1cccc(Cl)c1Cl)N1CCN2C(=O)N([C@@H]3C[C@H]3c3ccccc3)C(=O)[C@H]2C1	1.7 µM						
O=C(Nc1ccccc1-c1ccccc1)N1CCN2C(=O)N(C3CC3c3ccccc3)C(=O)C2C1 (stereo in doubt; 3)	0.048 µM						
CN(C)C(=O)c1cc(Cl)c(NC(=O)N2CCN3C(=O)N([C@H]4C[C@@H]4c4ccccc4)C(=O)[C@@H]3C2)c(Cl)c1	0.077 µM		0.12 µM	2.1 L/kg	2.46 L/h/kg	0.6 h	
C[C@]12CN(C(=O)Nc3ccccc3-c3ccccc3)CCN1C(=O)N([C@H]1C[C@@H]1c1ccccc1)C2=O	1.2 µM		1.6 µM				
O=C(Nc1cccnc1-c1ccccc1)N1CCN2C(=O)N([C@H]3C[C@@H]3c3ccccc3)C(=O)[C@@H]2C1	0.012 µM	31%	0.012 µM	6.7 L/kg	3.24 L/h/kg	4.9 h	
C[C@@]12CN(C(=O)Nc3ccccc3-c3ccccc3)CCN1C(=O)N([C@H]1C[C@@H]1c1ccccc1)C2=O	0.019 µM		0.06 µM				
N#Cc1cccc(-c2ncccc2NC(=O)N2CCN3C(=O)N([C@H]4C[C@@H]4c4ccccc4)C(=O)[C@@H]3C2)c1	0.016 µM	43%	0.022 µM	6 L/kg	2.88 L/h/kg	3.8 h	
O=C(Nc1cccc(Cl)c1Cl)N1CCN2C(=O)N([C@H]3C[C@@H]3c3ccccc3)C(=O)[C@H]2C1	0.65 µM						
O=C(Nc1ccccc1-c1ccccc1)N1CCN2C(=O)N(C3CC3c3ccccc3)C(=O)C2C1 (stereo in doubt; 5)	0.095 µM						
O=C(Nc1cccc(Cl)c1Cl)N1CCN2C(=O)N([C@H]3C[C@@H]3c3ccccc3)C(=O)[C@@H]2C1	0.23 µM	30%	0.69 µM	8 L/kg	2.76 L/h/kg	2.2 h	clearance [2]: 0.24 L/h/kg; half-life [5]: 10 h; CC50 [13]: 0.012 µM; Vd [7]: 2.5 L/kg; bioavailability [14]: 97%
O=C(Nc1ccnn1-c1cccc(F)c1)N1CCN2C(=O)N([C@H]3C[C@@H]3c3ccccc3)C(=O)[C@@H]2C1	0.007 µM		0.009 µM				
